What was measured:
Type in all cases: functional
Candida = test: Compound was tested for inherent antifungal geometric minimum inhibitory concentration (GMMIC) against Candida albicans and Candida tropicalis in serial dilution from 64 to 0.0313 ug/mL
Method in brief: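 Eagle's minimum essential medium, pH 7.0. Compound in DMSO or ethanol, serially diluted in medium, inoculum 5×10^2/cc. Incubated at 37 °C under CO2 for 48 h. MIC is the lowest concentration with complete visible growth inhibition in microtiter wells. Geometric mean over C. albicans and C. tropicalis strains.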

Arthrodermataceae = test: Compound was tested for inherent antifungal geometric minimum inhibitory concentration (GMMIC) against Dermatophytes in serial dilution from 64 to 0.0313 ug/mL
Method in brief: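 Sabouraud dextrose broth, pH 5.7, inoculum ~10^4/cc, 27 °C, read visually at 72 h. MIC is the lowest concentration giving complete growth inhibition. Compound in DMSO or ethanol, serially diluted in broth. Geometric mean over T. mentagrophytes D24 and D30, T. rubrum D54 and D61, T. tonsurans D73 and M. canis D18.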

Aspergillus sp. = test: Compound was tested for inherent antifungal geometric minimum inhibitory concentration (GMMIC) against Aspergillus in serial dilution from 64 to 0.0313 ug/mL
Method in brief: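 Broth microdilution in Sabouraud dextrose broth, pH 5.7. Compound dissolved in DMSO or ethanol and serially diluted in medium. Inoculum ~10^4/cc, incubated at 27 °C for 72 h. MIC is the lowest concentration giving complete growth inhibition by visual reading. Geometric mean taken across the Aspergillus isolates.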

SMILES	GMMIC (Candida)	GMMIC (Arthrodermataceae)	GMMIC (Aspergillus sp.)
CCC(CC)n1ncn(-c2ccc(N3CCN(c4ccc(OC[C@H]5CC[C@](Cn6cncn6)(c6ccc(F)cc6F)O5)cc4)CC3)cc2)c1=O	0.02 µg/mL	>=0.35 ug ml-1	0.25 µg/mL
CCC(CC)n1ncn(-c2ccc(N3CCN(c4ccc(OC[C@H]5CO[C@](Cn6cncn6)(c6ccc(F)cc6F)C5)cc4)CC3)cc2)c1=O	0.27 µg/mL	>=128 ug ml-1	>=128 ug ml-1
CCC(CC)n1ncn(-c2ccc(N3CCN(c4ccc(OC[C@@H]5CO[C@@](Cn6cncn6)(c6ccc(F)cc6F)C5)cc4)CC3)cc2)c1=O	<=0.04 ug ml-1	>=0.06 ug ml-1	0.04 µg/mL
CCC(CC)n1ncn(-c2ccc(N3CCN(c4ccc(OC[C@@H]5CC[C@@](Cn6cncn6)(c6ccc(F)cc6F)O5)cc4)CC3)cc2)c1=O	<=0.1 ug ml-1	>=128 ug ml-1	>=128 ug ml-1
CCC(C)n1ncn(-c2ccc(N3CCN(c4ccc(OCC5COC(Cn6cncn6)(c6ccc(Cl)cc6Cl)O5)cc4)CC3)cc2)c1=O (racemic) [ITRACONAZOLE]	0.04 µg/mL	>=0.89 ug ml-1	0.3 µg/mL
